# ChEMBL document CHEMBL4765376, “Discovery of an Orally Available Diazabicyclooctane Inhibitor (ETX0282) of Class A, C, and D Serine β-Lactamases” (J Med Chem, 2020)
# Active and inactive are the calls of the source. The calls are words filed in the database; no cut-off is given here.
# Assays:
# Escherichia coli [1] = test: Antibacterial activity against Escherichia coli ARC3627 assessed as reduction in bacterial growth by CLSI based broth dilution method; type: functional
# In short: (§1)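 Broth microdilution in CAMHB following CLSI.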
# [2] = Inhibition of beta lactamase AmpC in Pseudomonas aeruginosa assessed as decrease in enzyme activity using nitrocefin as chromogenic substrate incubated for 60 mins by […] plate reader analysis
# Klebsiella pneumoniae [3] = test: Inhibition of beta-lactamase activity in Klebsiella pneumoniae ARC561 assessed as MIC for cefpodoxime antibacterial activity at 4 ug/ml by CLSI based broth dilution method (reference value: 32 ug/ml); settings: dose 4.0 µg/ml
# [4] = Inhibition of beta lactamase TEM-1 in Escherichia coli assessed as decrease in enzyme activity using nitrocefin as chromogenic substrate incubated for 60 mins by […] plate reader analysis
# Escherichia coli [5] = test: Inhibition of beta-lactamase activity in Escherichia coli ARC3627 assessed as MIC for cefpodoxime antibacterial activity at 4 ug/ml by CLSI based broth dilution method (Rvb >64 ug/ml); settings: dose 4.0 µg/ml
# [6] = Inhibition of beta lactamase OXA-48 in Klebsiella pneumoniae assessed as decrease in enzyme activity using nitrocefin as chromogenic substrate incubated for 10 mins by […] plate reader analysis
# [7] = Inhibition of beta lactamase TEM-1 in Escherichia coli assessed as decrease in enzyme activity using nitrocefin as chromogenic substrate incubated for 10 mins by […] plate reader analysis
# Klebsiella pneumoniae [8] = test: Antibacterial activity against Klebsiella pneumoniae ARC561 assessed as reduction in bacterial growth by CLSI based broth dilution method; type: functional; in short: as §1
# [9] = Inhibition of beta lactamase AmpC in Pseudomonas aeruginosa assessed as decrease in enzyme activity using nitrocefin as chromogenic substrate incubated for 10 mins by […] plate reader analysis
# [10] = Inhibition of beta lactamase OXA-48 in Klebsiella pneumoniae assessed as decrease in enzyme activity using nitrocefin as chromogenic substrate incubated for 60 mins by absorbance plate reader analysis
# Klebsiella oxytoca = test: Antibacterial activity against Klebsiella oxytoca ARC 5389 carbapenem resistant clinical isolates assessed as reduction in bacterial growth by CLSI based broth dilution method; type: functional
# In short: (§2)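 Broth microdilution per CLSI in cation-adjusted Mueller–Hinton broth against drug-resistant clinical isolates; MIC read as the lowest concentration preventing bacterial growth.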
# Citrobacter freundii = test: Antibacterial activity against Citrobacter freundii ARC 3518 carbapenem resistant clinical isolates assessed as reduction in bacterial growth by CLSI based broth dilution method; type: functional; in short: as §2
# Klebsiella pneumoniae [11] = test: Antibacterial activity against Klebsiella pneumoniae ARC 6107 carbapenem resistant clinical isolates assessed as reduction in bacterial growth by CLSI based broth dilution method; type: functional; in short: as §2
# Enterobacter cloacae [12] = test: Antibacterial activity against Enterobacter cloacae ARC 6049 drug resistant clinical isolates assessed as reduction in bacterial growth by CLSI based broth dilution method; type: functional; in short: as §2
# Enterobacter cloacae [13] = test: Antibacterial activity against Enterobacter cloacae ARC 6055 drug resistant clinical isolates assessed as reduction in bacterial growth by CLSI based broth dilution method; type: functional; in short: as §2
# Klebsiella pneumoniae [14] = test: Antibacterial activity against Klebsiella pneumoniae ARC 6082 drug resistant clinical isolates assessed as reduction in bacterial growth by CLSI based broth dilution method; type: functional; in short: as §2
# Klebsiella pneumoniae [15] = test: Antibacterial activity against Klebsiella pneumoniae ARC 6098 drug resistant clinical isolates assessed as reduction in bacterial growth by CLSI based broth dilution method; type: functional; in short: as §2
# Escherichia coli [16] = test: In vivo antibacterial activity against multidrug-resistant Escherichia coli ARC 2687 infected in CD-1 mouse model of neutropenic thigh infection assessed as colony forming unit at 50 mg/kg, po administered at 6 hrs interval; type: functional, organism-based
# In short: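 Female CD-1 mice (20–22 g, 3/arm) made neutropenic with ip cyclophosphamide, 150 mg/kg on day −4 and 100 mg/kg on day −1. Each thigh received an im inoculum of 5.5 × 10^6–1.6 × 10^7 CFU from saline suspension (OD625 0.1, diluted). Dosing began 2 h post-infection, q6h. Oral agents were given in 0.5% HPMC/0.1% Tween 80; meropenem was given sc in water. Thighs were taken at 24 h, homogenized and plated on TSA (35 °C overnight) for CFU counts.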
# Klebsiella pneumoniae [17] = test: Antibacterial activity against Klebsiella pneumoniae ARC 6088 carbapenem-resistant clinical isolates assessed as reduction in bacterial growth by CLSI based broth dilution method; type: functional; in short: as §2
# [18] = Oral bioavailability in Sprague-Dawley rat at 10 mg/kg by LC/MS/MS analysis; type: ADME, organism-based; settings: in vivo
# In short: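 Jugular vein-cannulated male Sprague Dawley rats (180–200 g, n = 3/route). Intravenous arm: active acid at 10 mg/kg in 0.9% saline, plasma sampled 0.08–8 h. Oral arm: prodrug at a dose equivalent to 10 mg/kg acid in 25:75 PEG 400/WFI, plasma sampled 0.25–24 h. Levels by LC/MS/MS; F = (AUCpo/AUCiv) × 100.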
# [19] = Metabolic stability in human liver S9 fraction assessed as half-life at 10 uM up to 60 mins by LC/MS/MS analysis; type: ADME, subcellular
# In short: (§3)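 S9 fraction at 0.8 mg/mL protein in 100 mM potassium phosphate pH 7.4, preincubated 5 min at 37 °C, then compound added at 10 μM final. Aliquots taken at 0, 2, 5, 10, 20, 40 and 60 min, quenched in acetonitrile with internal standard, and prodrug measured by LC/MS/MS. First-order half-life taken from the log-linear depletion slope.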
# [20] = Metabolic stability in rat intestinal S9 fraction assessed as half-life at 10 uM up to 60 mins by LC/MS/MS analysis; type: ADME, subcellular, Intestine; in short: as §3
# [21] = Metabolic stability in rat liver S9 fraction assessed as half-life at 10 uM up to 60 mins by LC/MS/MS analysis; type: ADME, subcellular; in short: as §3
# [22] = Stability of compound in phosphate buffer assessed as half-life at pH 7.4; type: physicochemical
# In short: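 Compound at 10 μM in potassium phosphate buffer pH 7.4 at 37 °C without S9. Sampled at 0 to 60 min and measured by LC/MS/MS. Half-life from the first-order log-linear depletion slope.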
# [23] = Metabolic stability in human intestinal S9 fraction assessed as half-life at 10 uM up to 60 mins by LC/MS/MS analysis; type: ADME, subcellular, Intestine; in short: as §3
SMILES,MIC (Escherichia coli [1]),IC50 [2],MIC (Klebsiella pneumoniae [3]),IC50 [4],MIC (Escherichia coli [5]),IC50 [6],IC50 [7],MIC (Klebsiella pneumoniae [8]),IC50 [9],IC50 [10],further results
CC1=C[C@@H]2CN(C(=O)N2O[C@@H](F)C(=O)O)[C@@H]1C(N)=O,8 µg/mL,71 nM,2 µg/mL,19 nM,1 µg/mL,63 nM,13 nM,> 32 µg/mL,180 nM,15 nM,
COCC1=C(C(=O)O)N2C(=O)[C@@H](NC(=O)/C(=N\OC)c3csc(N)n3)[C@H]2SC1 [CEFPODOXIME],> 64 µg/mL,,,,,,,32 µg/mL,,,MIC (Klebsiella oxytoca): > 64 µg/mL; MIC (Citrobacter freundii): > 64 µg/mL; MIC (Klebsiella pneumoniae [11]): > 64 µg/mL; MIC (Enterobacter cloacae [12]): > 64 µg/mL; MIC (Enterobacter cloacae [13]): > 64 µg/mL; MIC (Klebsiella pneumoniae [14]): > 64 µg/mL; MIC (Klebsiella pneumoniae [15]): > 64 µg/mL; Activity (Escherichia coli [16]): inactive; MIC (Klebsiella pneumoniae [17]): > 64 µg/mL
CC1=C[C@@H](C(N)=O)N2C[C@@H]1N(O[C@H](F)C(=O)O)C2=O,,140 nM,0.25 µg/mL,3.2 nM,< 0.06 µg/mL,370 nM,2.3 nM,,450 nM,70 nM,
CC1=C[C@@H](C(N)=O)N2C[C@@H]1N(O[C@@H](F)C(=O)OC(C)C)C2=O,,,,,,,,,,,bioavailability [18]: 84%
CC1=C[C@@H](C(N)=O)N2C[C@@H]1N(O[C@@H](F)C(=O)O)C2=O (racemic),,300 nM,0.06 µg/mL,26 nM,< 0.06 µg/mL,67 nM,20 nM,> 32 µg/mL,1300 nM,19 nM,
CC1=C[C@@H]2CN(C(=O)N2O[C@@H](F)C(=O)O)[C@@H]1C(=O)NC1COC1,16 µg/mL,54 nM,4 µg/mL,660 nM,> 32 µg/mL,55 nM,440 nM,> 32 µg/mL,260 nM,12 nM,
CCOC(=O)[C@H](F)ON1C(=O)N2C[C@H]1C=C(C)[C@H]2C(=O)NCCS(N)(=O)=O,,,,,,,,,,,half-life at 10 µM [19]: 9.9 min; half-life at 10 µM [20]: 20 min; bioavailability [18]: 4%; half-life at 10 µM [21]: 10 min; half-life [22]: 26 min; half-life at 10 µM [23]: 22 min
"NC(=O)[C@@H]1C(C2CC2)=C[C@@H]2CN1C(=O)N2OC(F)C(=O)O (single isomer, unassigned)",32 µg/mL,95 nM,2 µg/mL,24 nM,2 µg/mL,17 nM,18 nM,> 32 µg/mL,290 nM,5.2 nM,
CC1=C[C@@H](C(N)=O)N2C[C@@H]1N(OCC(=O)O)C2=O,2 µg/mL,4600 nM,0.125 µg/mL,150 nM,< 0.06 µg/mL,66 nM,340 nM,32 µg/mL,14000 nM,530 nM,
NC(=O)[C@@H]1CC[C@@H]2CN1C(=O)N2OS(=O)(=O)O [AVIBACTAM],32 µg/mL,,1 µg/mL,,0.5 µg/mL,,,> 32 µg/mL,,,
CC1=C[C@@H]2CN(C(=O)N2OC(C)(F)C(=O)O)[C@@H]1C(N)=O (some centres not stated),> 32 µg/mL,400 nM,2 µg/mL,230 nM,2 µg/mL,89000 nM,680 nM,> 32 µg/mL,1400 nM,22000 nM,
CC1=C[C@@H]2CN(C(=O)N2OCC(=O)O)[C@@H]1C(N)=O,32 µg/mL,1200 nM,2 µg/mL,430 nM,4 µg/mL,150 nM,1500 nM,> 32 µg/mL,4100 nM,51 nM,
CC1=C[C@@H]2CN(C(=O)N2OC(F)(F)C(=O)O)[C@@H]1C(N)=O,inactive,12 nM,inactive,1.5 nM,inactive,75 nM,1.2 nM,inactive,50 nM,14 nM,
CC1=C[C@@H]2CN(C(=O)N2O[C@@H](F)C(=O)O)[C@@H]1C(=O)NOCC1CC1,> 32 µg/mL,130 nM,4 µg/mL,26 nM,16 µg/mL,400 nM,18 nM,> 32 µg/mL,700 nM,87 nM,
CCOC(=O)[C@@H](F)ON1C(=O)N2C[C@H]1C(C)=C[C@H]2C(N)=O,,,,,,,,,,,bioavailability [18]: 75%
CC1=C[C@@H]2CN(C(=O)N2O[C@@H](F)C(=O)O)[C@@H]1C(=O)NCCNS(N)(=O)=O,2 µg/mL,14 nM,0.125 µg/mL,83 nM,< 0.06 µg/mL,2000 nM,55 nM,> 32 µg/mL,53 nM,420 nM,
CC1=C[C@@H]2CN(C(=O)N2O[C@H](F)C(=O)OC(C)OC(=O)OC(C)C)[C@@H]1C(N)=O (some centres not stated),,,,,,,,,,,bioavailability [18]: 11%
CC1=C[C@@H]2CN(C(=O)N2OS(=O)(=O)O)[C@@H]1C(N)=O,0.25 µg/mL,5.8 nM,< 0.06 µg/mL,,< 0.06 µg/mL,24 nM,,8 µg/mL,8 nM,5 nM,
CC1=C[C@@H]2CN(C(=O)N2O[C@H](F)C(=O)OC(C)C)[C@@H]1C(N)=O,,,,,,,,,,,bioavailability [18]: 38%
CC1=C[C@@H]2CN(C(=O)N2O[C@@H](F)C(=O)O)[C@@H]1C(=O)NCCS(N)(=O)=O,4 µg/mL,4.1 nM,1 µg/mL,57 nM,< 0.06 µg/mL,2200 nM,48 nM,> 32 µg/mL,22 nM,410 nM,
CC1=C[C@@H]2CN(C(=O)N2O[C@H](F)C(=O)O)[C@@H]1C(N)=O,2 µg/mL,11 nM,0.25 µg/mL,1.4 nM,0.06 µg/mL,71 nM,0.73 nM,32 µg/mL,41 nM,15 nM,
CC1=C[C@@H]2CN(C(=O)N2O[C@@H](F)C(=O)O)[C@@H]1c1nnc(C(N)=O)o1,16 µg/mL,180 nM,2 µg/mL,24 nM,2 µg/mL,26 nM,17 nM,> 32 µg/mL,360 nM,7.3 nM,
CCOC(=O)[C@H](F)ON1C(=O)N2C[C@H]1C(C)=C[C@H]2C(N)=O (racemic),,,,,,,,,,,bioavailability [18]: 71%
CCOC(=O)[C@@H](F)ON1C(=O)N2C[C@H]1C=C(C)[C@H]2C(N)=O,,,,,,,,,,,bioavailability [18]: 45%
